Assay results: ChEMBL document CHEMBL1141056, “Aqua mediated synthesis of substituted 2-amino-4H-chromenes and in vitro study as antibacterial agents” (Bioorg Med Chem Lett, 2005)

Assays:
Format in all cases: functional, organism-based
Escherichia coli [1] = assay: Antibacterial activity against Escherichia coli (ATCC 25922) at concentration 4.0 uM/ml in dimethylformamide, + = resistant
Outline: (§1)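 Broth microdilution MIC per NCCLS standard protocol. Compounds dissolved in DMF and doubling-diluted in Mueller Hinton broth across 0.5–128 µg/ml; ampicillin run alongside. Inoculum adjusted to McFarland 0.5 and diluted to approx. 5×10^5 cfu/ml final per well. Plates held overnight at 37 °C. Growth scored per concentration: + resistant, − susceptible. Each plate carried broth+inoculum and broth-only control wells.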

Pseudomonas aeruginosa [2] = assay: Antibacterial activity against Pseudomonas aeruginosa (ATCC 27853) at concentration 4.0 uM/ml in dimethylformamide, + = resistant; outline: as §1
Pseudomonas aeruginosa [3] = assay: Antibacterial activity against Pseudomonas aeruginosa (ATCC 27853) at concentration 2.0 uM/ml in dimethylformamide, + = resistant; outline: as §1
Staphylococcus aureus [4] = assay: Antibacterial activity against Staphylococcus aureus (ATCC 25923) at concentration 32.0 uM/ml in dimethylformamide, + = resistant; outline: as §1
Pseudomonas aeruginosa [5] = assay: Antibacterial activity against Pseudomonas aeruginosa (ATCC 27853) at concentration 1.0 uM/ml in dimethylformamide, + = resistant; outline: as §1
Escherichia coli [6] = assay: Antibacterial activity against Escherichia coli (ATCC 25922) at concentration 1.0 uM/ml in dimethylformamide, + = resistant; outline: as §1
Pseudomonas aeruginosa [7] = assay: Antibacterial activity against Pseudomonas aeruginosa (ATCC 27853) at concentration 32.0 uM/ml in dimethylformamide, + = resistant; outline: as §1
Escherichia coli [8] = assay: Antibacterial activity against Escherichia coli (ATCC 25922) at concentration 0.5 uM/ml in dimethylformamide, + = resistant; outline: as §1
Pseudomonas aeruginosa [9] = assay: Antibacterial activity against Pseudomonas aeruginosa (ATCC 27853) at concentration 0.5 uM/ml in dimethylformamide, + = resistant; outline: as §1
Staphylococcus aureus [10] = assay: Antibacterial activity against Staphylococcus aureus (ATCC 25923) at concentration 4.0 uM/ml in dimethylformamide, + = resistant; outline: as §1
Escherichia coli [11] = assay: Antibacterial activity against Escherichia coli (ATCC 25922) at concentration 8.0 uM/ml in dimethylformamide, + = resistant; outline: as §1
Pseudomonas aeruginosa [12] = assay: Antibacterial activity against Pseudomonas aeruginosa (ATCC 27853) at concentration 8.0 uM/ml in dimethylformamide, + = resistant; outline: as §1
Staphylococcus aureus [13] = assay: Antibacterial activity against Staphylococcus aureus (ATCC 25923) at concentration 2.0 uM/ml in dimethylformamide, + = resistant; outline: as §1
Pseudomonas aeruginosa [14] = assay: Antibacterial activity against Pseudomonas aeruginosa (ATCC 27853) at concentration 16.0 uM/ml in dimethylformamide, + = resistant; outline: as §1
Staphylococcus aureus [15] = assay: Antibacterial activity against Staphylococcus aureus (ATCC 25923) at concentration 16.0 uM/ml in dimethylformamide, + = resistant; outline: as §1
Staphylococcus aureus [16] = assay: Antibacterial activity against Staphylococcus aureus (ATCC 25923) at concentration 1.0 uM/ml in dimethylformamide, + = resistant; outline: as §1
Staphylococcus aureus [17] = assay: Antibacterial activity against Staphylococcus aureus (ATCC 25923) at concentration 8.0 uM/ml in dimethylformamide, + = resistant; outline: as §1
Escherichia coli [18] = assay: Antibacterial activity against Escherichia coli (ATCC 25922) at concentration 32.0 uM/ml in dimethylformamide, + = resistant; outline: as §1
Staphylococcus aureus [19] = assay: Antibacterial activity against Staphylococcus aureus (ATCC 25923) at concentration 64.0 uM/ml in dimethylformamide, + = resistant; outline: as §1
Staphylococcus aureus [20] = assay: Antibacterial activity against Staphylococcus aureus (ATCC 25923) at concentration 0.5 uM/ml in dimethylformamide, + = resistant; outline: as §1
Escherichia coli [21] = assay: Antibacterial activity against Escherichia coli (ATCC 25922) at concentration 2.0 uM/ml in dimethylformamide, + = resistant; outline: as §1
Escherichia coli [22] = assay: Antibacterial activity against Escherichia coli (ATCC 25922) at concentration 16.0 uM/ml in dimethylformamide, + = resistant; outline: as §1
Escherichia coli [23] = assay: Antibacterial activity against Escherichia coli (ATCC 25922) at concentration 64.0 uM/ml in dimethylformamide, + = resistant; outline: as §1

Measured: MIC

N#CC1=C(N)Oc2cc(O)ccc2C1c1cc2ccccc2nc1Cl (centres undefined)
Resistant: Escherichia coli [1] | Pseudomonas aeruginosa [2] | Pseudomonas aeruginosa [3] | Staphylococcus aureus [4] | Pseudomonas aeruginosa [5] | Escherichia coli [6] | Pseudomonas aeruginosa [7] | Escherichia coli [8] | Pseudomonas aeruginosa [9] | Staphylococcus aureus [10] | Escherichia coli [11] | Pseudomonas aeruginosa [12] | Staphylococcus aureus [13] | Pseudomonas aeruginosa [14] | Staphylococcus aureus [15] | Staphylococcus aureus [16] | Staphylococcus aureus [17] | Escherichia coli [18] | Staphylococcus aureus [19] | Staphylococcus aureus [20] | Escherichia coli [21] | Escherichia coli [22]

N#CC1=C(N)Oc2ccc3ccccc3c2C1c1ccc2c(c1)OCO2 (centres undefined)
Resistant: Escherichia coli [1] | Escherichia coli [23] | Pseudomonas aeruginosa [2] | Pseudomonas aeruginosa [3] | Staphylococcus aureus [4] | Pseudomonas aeruginosa [5] | Escherichia coli [6] | Pseudomonas aeruginosa [7] | Escherichia coli [8] | Pseudomonas aeruginosa [9] | Staphylococcus aureus [10] | Escherichia coli [11] | Pseudomonas aeruginosa [12] | Staphylococcus aureus [13] | Pseudomonas aeruginosa [14] | Staphylococcus aureus [15] | Staphylococcus aureus [16] | Staphylococcus aureus [17] | Escherichia coli [18] | Staphylococcus aureus [19] | Staphylococcus aureus [20] | Escherichia coli [21] | Escherichia coli [22]

CC1(C)S[C@@H]2[C@H](NC(=O)[C@H](N)c3ccccc3)C(=O)N2[C@H]1C(=O)O
Resistant: Pseudomonas aeruginosa [2] | Pseudomonas aeruginosa [3] | Pseudomonas aeruginosa [5] | Escherichia coli [6] | Escherichia coli [8] | Pseudomonas aeruginosa [9] | Staphylococcus aureus [10] | Staphylococcus aureus [13] | Staphylococcus aureus [16] | Staphylococcus aureus [20] | Escherichia coli [21]

N#CC1=C(N)Oc2cc(O)ccc2C1c1ccc2c(c1)OCO2 (centres undefined)
Resistant: Escherichia coli [1] | Escherichia coli [23] | Pseudomonas aeruginosa [2] | Pseudomonas aeruginosa [3] | Staphylococcus aureus [4] | Pseudomonas aeruginosa [5] | Escherichia coli [6] | Pseudomonas aeruginosa [7] | Escherichia coli [8] | Pseudomonas aeruginosa [9] | Staphylococcus aureus [10] | Escherichia coli [11] | Pseudomonas aeruginosa [12] | Staphylococcus aureus [13] | Pseudomonas aeruginosa [14] | Staphylococcus aureus [15] | Staphylococcus aureus [16] | Staphylococcus aureus [17] | Escherichia coli [18] | Staphylococcus aureus [19] | Staphylococcus aureus [20] | Escherichia coli [21] | Escherichia coli [22]
